Data: paper PMC11069345 (Bioorganic chemistry, 2024)
Like-named read-outs stand apart in the source and are kept apart here.

Assays:
[1] = system: HEK293 and HEK293-ABCG2 cells; assay: Cell viability MTT assay, 72 h; assay type: cell-based, human
How it was run: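 Parental HEK293 and HEK293-ABCG2 cells were seeded at 1.5×10^4 cells/well, left overnight, then exposed to test compound at 0.19–100 μM for 72 h at 37 °C under 5% CO2. Medium was replaced with 0.5 mg mL−1 MTT for 4 h. Formazan was dissolved in DMSO/ethanol (1:1) and absorbance read at 570 nm.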

ABCG2 [2] = target: T1, ABCG2 (Homo sapiens, UniProt Q9UNQ0); assay type: biochemical
T1 sequence (Q9UNQ0 1-655): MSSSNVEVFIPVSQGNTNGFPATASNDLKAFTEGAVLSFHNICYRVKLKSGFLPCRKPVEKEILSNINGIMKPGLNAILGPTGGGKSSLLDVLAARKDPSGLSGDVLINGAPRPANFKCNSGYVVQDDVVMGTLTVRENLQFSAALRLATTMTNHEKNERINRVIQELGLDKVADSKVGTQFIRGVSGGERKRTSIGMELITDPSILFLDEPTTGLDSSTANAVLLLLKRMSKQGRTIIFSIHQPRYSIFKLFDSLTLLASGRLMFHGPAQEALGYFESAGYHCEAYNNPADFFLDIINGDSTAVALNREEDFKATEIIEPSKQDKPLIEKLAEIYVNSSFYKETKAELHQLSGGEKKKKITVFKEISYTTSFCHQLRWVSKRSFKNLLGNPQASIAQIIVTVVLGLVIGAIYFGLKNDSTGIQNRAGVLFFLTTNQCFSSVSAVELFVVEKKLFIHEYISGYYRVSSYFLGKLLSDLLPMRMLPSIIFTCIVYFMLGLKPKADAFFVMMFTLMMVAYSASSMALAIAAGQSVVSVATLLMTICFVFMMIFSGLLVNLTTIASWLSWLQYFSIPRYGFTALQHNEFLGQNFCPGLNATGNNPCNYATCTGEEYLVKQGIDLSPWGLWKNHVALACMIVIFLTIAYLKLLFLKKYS

ABCG2 mRNA expression = assay: mRNA expression levels by qPCR in HEK293-ABCG2 cells; assay type: cell-based, human; conditions: 50 μM, 72 h
HEK293-ABCG2 cells = assay: Chemosensitization assay, co-treatment with SN-38, MTT, 72 h; assay type: cell-based, human; conditions: co-treatment with SN-38 0.05 μM, 11 at saturating concentration, Ko143 at 0.5 μM
ABCG2 (BCRP) [3] = target: T2, ABCG2 (BCRP) (Homo sapiens, UniProt Q9UNQ0)
T2 sequence (Q9UNQ0 1-655): T1 sequence (Q9UNQ0 1-655)

ABCB1 (P-gp) [4] = target: T3, ABCB1 (P-gp) (Homo sapiens, UniProt P08183)
T3 sequence (P08183 whole entry): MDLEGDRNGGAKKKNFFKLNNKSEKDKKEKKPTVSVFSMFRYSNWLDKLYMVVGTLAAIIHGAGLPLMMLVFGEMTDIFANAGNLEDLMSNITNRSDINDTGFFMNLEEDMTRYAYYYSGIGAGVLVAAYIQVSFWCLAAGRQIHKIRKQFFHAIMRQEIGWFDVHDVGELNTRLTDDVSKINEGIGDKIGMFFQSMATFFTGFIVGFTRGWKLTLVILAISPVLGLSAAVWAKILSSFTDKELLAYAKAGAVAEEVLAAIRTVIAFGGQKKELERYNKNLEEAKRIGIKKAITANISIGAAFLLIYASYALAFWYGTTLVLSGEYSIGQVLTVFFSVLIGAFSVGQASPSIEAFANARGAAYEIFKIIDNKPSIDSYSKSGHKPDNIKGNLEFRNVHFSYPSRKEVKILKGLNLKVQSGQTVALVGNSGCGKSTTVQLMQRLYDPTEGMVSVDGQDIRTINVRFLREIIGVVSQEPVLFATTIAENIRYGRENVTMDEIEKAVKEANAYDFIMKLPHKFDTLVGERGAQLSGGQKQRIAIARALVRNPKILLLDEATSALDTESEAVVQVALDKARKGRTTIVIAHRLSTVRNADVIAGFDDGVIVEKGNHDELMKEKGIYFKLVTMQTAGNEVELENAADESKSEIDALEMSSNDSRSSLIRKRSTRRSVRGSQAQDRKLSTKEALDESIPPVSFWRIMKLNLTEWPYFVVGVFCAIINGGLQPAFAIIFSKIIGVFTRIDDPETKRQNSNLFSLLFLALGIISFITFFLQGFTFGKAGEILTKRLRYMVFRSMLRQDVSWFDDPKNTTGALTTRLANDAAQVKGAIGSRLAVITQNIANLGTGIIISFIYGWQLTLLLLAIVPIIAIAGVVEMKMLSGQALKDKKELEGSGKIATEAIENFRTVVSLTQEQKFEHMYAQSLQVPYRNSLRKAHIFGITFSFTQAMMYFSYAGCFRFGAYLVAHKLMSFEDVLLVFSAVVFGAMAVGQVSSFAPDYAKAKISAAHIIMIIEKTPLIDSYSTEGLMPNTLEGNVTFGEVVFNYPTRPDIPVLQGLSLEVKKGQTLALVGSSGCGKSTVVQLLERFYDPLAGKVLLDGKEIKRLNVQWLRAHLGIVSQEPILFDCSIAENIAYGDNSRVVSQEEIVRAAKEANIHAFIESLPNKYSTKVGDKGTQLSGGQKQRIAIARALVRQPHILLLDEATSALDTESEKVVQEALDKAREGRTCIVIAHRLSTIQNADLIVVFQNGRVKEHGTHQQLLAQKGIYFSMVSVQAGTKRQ

ABCC1 (MRP1) [5] = target: T4, ABCC1 (MRP1) (Homo sapiens, UniProt P33527)
T4 sequence (P33527 whole entry): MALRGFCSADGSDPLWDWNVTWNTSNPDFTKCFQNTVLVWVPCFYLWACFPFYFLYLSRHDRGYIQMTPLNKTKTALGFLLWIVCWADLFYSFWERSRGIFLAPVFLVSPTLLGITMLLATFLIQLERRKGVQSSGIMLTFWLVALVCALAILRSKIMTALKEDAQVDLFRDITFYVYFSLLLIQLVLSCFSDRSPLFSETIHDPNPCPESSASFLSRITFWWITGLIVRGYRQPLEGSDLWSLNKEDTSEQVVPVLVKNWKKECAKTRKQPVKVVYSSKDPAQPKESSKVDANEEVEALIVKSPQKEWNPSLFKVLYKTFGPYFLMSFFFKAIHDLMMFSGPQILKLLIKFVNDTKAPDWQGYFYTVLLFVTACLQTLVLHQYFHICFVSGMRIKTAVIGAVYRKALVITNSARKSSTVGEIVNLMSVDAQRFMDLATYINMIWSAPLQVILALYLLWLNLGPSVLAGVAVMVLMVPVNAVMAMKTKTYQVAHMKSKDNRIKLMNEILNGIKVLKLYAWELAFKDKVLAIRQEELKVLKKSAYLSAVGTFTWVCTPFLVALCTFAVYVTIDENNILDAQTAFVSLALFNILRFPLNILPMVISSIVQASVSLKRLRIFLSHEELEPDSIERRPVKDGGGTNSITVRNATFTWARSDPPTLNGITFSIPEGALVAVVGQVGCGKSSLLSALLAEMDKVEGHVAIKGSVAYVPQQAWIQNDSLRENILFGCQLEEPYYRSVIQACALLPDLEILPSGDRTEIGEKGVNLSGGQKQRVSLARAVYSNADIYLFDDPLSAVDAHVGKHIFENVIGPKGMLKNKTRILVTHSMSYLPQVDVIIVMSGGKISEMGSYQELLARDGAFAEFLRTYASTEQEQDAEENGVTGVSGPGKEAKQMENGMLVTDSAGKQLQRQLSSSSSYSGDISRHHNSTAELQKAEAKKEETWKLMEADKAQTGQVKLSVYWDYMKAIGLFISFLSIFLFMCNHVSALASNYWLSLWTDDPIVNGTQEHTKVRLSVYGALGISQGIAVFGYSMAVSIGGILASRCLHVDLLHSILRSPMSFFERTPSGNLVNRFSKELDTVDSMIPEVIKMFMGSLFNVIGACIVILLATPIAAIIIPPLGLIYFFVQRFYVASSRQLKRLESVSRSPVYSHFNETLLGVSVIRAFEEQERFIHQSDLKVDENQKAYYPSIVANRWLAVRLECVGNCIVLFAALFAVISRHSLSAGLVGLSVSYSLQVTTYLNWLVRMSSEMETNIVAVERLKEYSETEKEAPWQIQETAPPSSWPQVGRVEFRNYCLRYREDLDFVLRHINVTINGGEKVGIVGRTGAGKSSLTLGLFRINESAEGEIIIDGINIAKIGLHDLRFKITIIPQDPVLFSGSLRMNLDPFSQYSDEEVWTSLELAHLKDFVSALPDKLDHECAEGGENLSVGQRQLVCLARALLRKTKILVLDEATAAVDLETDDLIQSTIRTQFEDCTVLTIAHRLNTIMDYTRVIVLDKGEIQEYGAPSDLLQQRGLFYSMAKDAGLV

ABCC1 (MRP1) [6] = target: T4, ABCC1 (MRP1); assay: Transport inhibition assay: calcein-AM in BHK21-ABCC1 cells, flow cytometry; conditions: for Inhibition (% ± SD) ABCC1 (MRP1) 10 μM: 10 μM compound; for Inhibition (% ± SD) ABCC1 (MRP1) 10 μM / Inhibition (% ± SD) ABCC1 (MRP1) 50 μM: calcein-AM 0.15 μM, relative to verapamil 30 μM (100%); for Inhibition (% ± SD) ABCC1 (MRP1) 50 μM: 50 μM compound
ABCB1 (P-gp) [7] = target: T3, ABCB1 (P-gp); assay: Transport inhibition assay: rhodamine 123 in NIH3T3-ABCB1 cells, flow cytometry; conditions: for Inhibition (% ± SD) ABCB1 (P-gp) 10 μM: 10 μM compound; for Inhibition (% ± SD) ABCB1 (P-gp) 10 μM / Inhibition (% ± SD) ABCB1 (P-gp) 50 μM: rhodamine 123 5 μM, relative to GF120918 0.5 μM (100%); for Inhibition (% ± SD) ABCB1 (P-gp) 50 μM: 50 μM compound
ABCG2 (BCRP) [8] = target: T2, ABCG2 (BCRP); conditions: for Inhibition (% ± SD) ABCG2 (BCRP) 10 μM: 10 μM compound; for Inhibition (% ± SD) ABCG2 (BCRP) 10 μM / Inhibition (% ± SD) ABCG2 (BCRP) 50 μM: mitoxantrone 5 μM, 30 min, relative to Ko143 0.5 μM (100%); for Inhibition (% ± SD) ABCG2 (BCRP) 50 μM: 50 μM compound
[9] = cited from earlier work
ABCG2 [10] = target: T1, ABCG2; conditions: cited from earlier work
[11] = human, probe mitoxantrone (5 μM)

C=CCc1ccc(O)c(-c2cc(CC=C)ccc2OC)c1 [Compound 11]
Concentration with cytotoxic effect ([1]; 0.19 – 100 μM tested, HEK293 and HEK293-ABCG2): > 100 µM | IG50 (concentration that reduces 50% of the cell viability) ([1]; estimated): > 100 µM | Stimulation of ABCG2 ATPase activity (ABCG2 [2]): ~ 60% | Inhibition of ABCG2 ATPase activity (ABCG2 [2]; 50 µM): ~ 30% | Effect on mRNA ABCG2 expression levels (ABCG2 mRNA expression): did not significantly affect the transcriptional levels of ABCG2 | Reversion of ABCG2-mediated resistance to SN-38 (cell viability) (HEK293-ABCG2 cells): completely revert the MDR phenotype mediated by ABCG2 | Extent of ABCG2 inhibition (partial or complete inhibitor) (ABCG2 (BCRP) [3]): complete ABCG2 inhibitor | IC50 (ABCG2 (BCRP) [3]): 9.5 µM | Inhibition (% ± SD) ABCG2 (BCRP) 10 μM (ABCG2 (BCRP) [3]): 62.0 ± 11.9% | Type of inhibition (Lineweaver-Burk plot) (ABCG2 (BCRP) [3]): mixed type of inhibition | Inhibition (% ± SD) ABCB1 (P-gp) 10 μM (ABCB1 (P-gp) [4]): −0.7 ± 1.2% | Inhibition (% ± SD) ABCB1 (P-gp) 50 μM (ABCB1 (P-gp) [4]): 2.8 ± 3.8% | Inhibition (% ± SD) ABCC1 (MRP1) 10 μM (ABCC1 (MRP1) [5]): 4.9 ± 7.0% | Inhibition (% ± SD) ABCC1 (MRP1) 50 μM (ABCC1 (MRP1) [5]): 11.5 ± 5.8%

C=CCc1ccc(OC)c(-c2cc(CC=C)ccc2OC)c1 [Compound 12]
Inhibition (% ± SD) ABCG2 (BCRP) 10 μM (ABCG2 (BCRP) [3]): 5.9 ± 10.9% | Inhibition (% ± SD) ABCG2 (BCRP) 50 μM (ABCG2 (BCRP) [3]): 32.8 ± 5.5% | Inhibition (% ± SD) ABCB1 (P-gp) 10 μM (ABCB1 (P-gp) [4]): −1.1 ± 1.5% | Inhibition (% ± SD) ABCB1 (P-gp) 50 μM (ABCB1 (P-gp) [4]): −0.5 ± 2.1% | Inhibition (% ± SD) ABCC1 (MRP1) 10 μM (ABCC1 (MRP1) [5]): 2.6 ± 1.8% | Inhibition (% ± SD) ABCC1 (MRP1) 50 μM (ABCC1 (MRP1) [5]): 9.1 ± 3.3%

C=CCc1ccc(OC)c(-c2cc(CC=C)cc(O)c2O)c1 [Compound 13, 5,5’-diallyl-2’-methoxy-[1,1’-biphenyl]-2,3-diol]
inhibition at 30 min, 10 μM (ABCC1 (MRP1) [6]; probe calcein-AM (0.15 μM)): 2.9 ± 4.3% | inhibition at 30 min, 50 μM (ABCC1 (MRP1) [6]; probe calcein-AM (0.15 μM)): 4.7 ± 6.4% | inhibition at 30 min, 10 μM (ABCB1 (P-gp) [7]; probe rhodamine 123 (5 μM)): 1.1 ± 4.6% | inhibition at 30 min, 50 μM (ABCB1 (P-gp) [7]; probe rhodamine 123 (5 μM)): -1.2 ± 1.8% | inhibition at 30 min, 10 μM (ABCG2 (BCRP) [8]; [11]): 4 ± 4.4% | inhibition at 30 min, 50 μM (ABCG2 (BCRP) [8]; [11]): 19.5 ± 4.4%

CCCc1ccc(O)c(-c2cc(CCC)ccc2O)c1 [Compound 14]
Inhibition (% ± SD) ABCC1 (MRP1) 10 μM (ABCC1 (MRP1) [6]): 5.6 ± 5.5% | Inhibition (% ± SD) ABCC1 (MRP1) 50 μM (ABCC1 (MRP1) [6]): 16.0 ± 10.7% | Inhibition (% ± SD) ABCB1 (P-gp) 10 μM (ABCB1 (P-gp) [7]): 0.5 ± 0.9% | Inhibition (% ± SD) ABCB1 (P-gp) 50 μM (ABCB1 (P-gp) [7]): −6.4 ± 0.3% | Inhibition (% ± SD) ABCG2 (BCRP) 10 μM (ABCG2 (BCRP) [8]): 1.8 ± 1.7% | Inhibition (% ± SD) ABCG2 (BCRP) 50 μM (ABCG2 (BCRP) [8]): 19.5 ± 4.5%

CCCc1ccc(O)c(-c2cc(CCC)ccc2OC)c1 [Compound 15]
Inhibition (% ± SD) ABCC1 (MRP1) 10 μM (ABCC1 (MRP1) [6]): 4.3 ± 3.9% | Inhibition (% ± SD) ABCC1 (MRP1) 50 μM (ABCC1 (MRP1) [6]): 5.8 ± 4.1% | Inhibition (% ± SD) ABCB1 (P-gp) 10 μM (ABCB1 (P-gp) [7]): 0.2 ± 0.8% | Inhibition (% ± SD) ABCB1 (P-gp) 50 μM (ABCB1 (P-gp) [7]): 2.0 ± 1.9% | Inhibition (% ± SD) ABCG2 (BCRP) 10 μM (ABCG2 (BCRP) [8]): 1.1 ± 5.4% | Inhibition (% ± SD) ABCG2 (BCRP) 50 μM (ABCG2 (BCRP) [8]): 20.4 ± 1.7%

COc1ccc2c3c([nH]c2c1)[C@H](CC(C)C)N1C(=O)[C@H](CCC(=O)OC(C)(C)C)NC(=O)[C@@H]1C3 [Ko143, reference compound]
Reversion of ABCG2-mediated resistance to SN-38 (cell viability) (HEK293-ABCG2 cells): same percentage of cell viability as the observed for HEK293 cells exposed to SN-38 alone | IG50 (cytotoxicity) [9]: 18 to 34 µM

C=CCc1ccc(O)c(-c2ccc(O)c(CC=C)c2)c1 [honokiol]
Transport by ABCG2 (substrate) (ABCG2 [10]): substrates of ABCG2

C=CCc1ccc(O)c(-c2cc(CC=C)ccc2O)c1 [magnolol]
Transport by ABCG2 (substrate) (ABCG2 [10]): substrates of ABCG2
